Active and inactive are the calls of the source. The rule behind the calls is not given here.
Columns and labels:
MCF7 [1] = assay: Cytotoxicity against human MCF7 cells assessed as reduction in cell viability at 5 uM by MTT assay; type: functional
BT-549 [2] = assay: Induction of apoptosis in nuclear fractions of human BT549 cells assessed as ratio of PARP to beta-actin level at 5 uM by western blot analysis (reference value: 1); type: functional
MCF7 [3] = assay: Inhibition of mammosphere formation in human MCF7 cells at 2 uM after 7 days by microscopic method; type: functional, cell-based
Outline: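 MCF-7 cells were grown under mammosphere-forming conditions with compound. Spheres 60 μm or larger were counted for quantitation.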

MDA-MB-231 [4] = assay: Cytotoxicity against human MDA-MB-231 cells assessed as reduction in cell viability at 5 uM by MTT assay; type: functional
BT-549 [5] = assay: Induction of apoptosis in human BT549 cells assessed as ratio of cleaved caspase-3 to beta-actin level at 5 uM by western blot analysis (reference value: 1); type: functional
MDA-MB-231 [6] = assay: Effect on epithelial-mesenchymal transition in human MDA-MB-231 cells assessed as ratio of vimentin to beta-actin level at 5 uM by Western blot analysis (reference value: 1); type: functional
BT-549 [7] = assay: Cytotoxicity against human BT549 cells assessed as reduction in cell viability at 5 uM by MTT assay; type: functional
BT-549 [8] = assay: Effect on epithelial-mesenchymal transition in human BT549 cells assessed as ratio of E-cadherin to beta-actin level at 5 uM by Western blot analysis (reference value: 1); type: functional
BT-549 [9] = assay: Induction of apoptosis in nuclear fractions of human BT549 cells assessed as ratio of cleaved PARP to beta-actin level at 5 uM by western blot analysis (reference value: 1); type: functional
MCF7 [10] = assay: Down regulation of c-Myc expression in human MCF7 cells at 5 uM by Western blot analysis; type: functional
Outline: (§1)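 MCF-7 cells were treated and lysates probed by Western blot for CSC-related markers, with β-actin as loading control. Band densitometry was normalized to DMSO-treated samples.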

MDA-MB-231 [11] = assay: Inhibition of mammosphere formation in human MDA-MB-231 cells assessed as ratio of KLF4 to beta actin level at 5 uM by Western blot analysis (Rvb= 1); type: functional
Outline: (§2)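 Post-treatment cell lysates were probed by Western blot for CSC markers, with β-actin as the loading control. Band densitometry was normalized to DMSO-treated samples.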

BT-549 [12] = assay: Effect on epithelial-mesenchymal transition in human BT549 cells assessed as ratio of slug to beta-actin level at 5 uM by Western blot analysis (reference value: 1); type: functional
MDA-MB-231 [13] = assay: Inhibition of mammosphere formation in human MDA-MB-231 cells assessed as ratio of C-Myc to beta actin level at 5 uM by Western blot analysis (Rvb= 1); type: functional; outline: as §2
MCF7 [14] = assay: Inhibition of mammosphere formation in human MCF7 cells assessed as ratio of C-Myc to beta actin level at 5 uM by Western blot analysis (Rvb= 1); type: functional; outline: as §2
MCF-10A [15] = assay: Induction of apoptosis in human MCF10A cells assessed as ratio of cleaved caspase-3 to beta-actin level at 5 uM by western blot analysis (reference value: 1); type: cell-based
MDA-MB-231 [16] = assay: Cytotoxicity against human MDA-MB-231 cells assessed as reduction in cell viability by MTT assay; type: functional, cell-based
MDA-MB-231 [17] = assay: Induction of apoptosis in nuclear fractions of human MDA-MB-231 cells assessed as ratio of cleaved PARP to beta-actin level at 5 uM by western blot analysis (reference value: 1); type: functional
BT-549 [18] = assay: Effect on beta-catenin translocation in cytosolic fraction of human BT549 cells assessed as ratio of beta-catenin to beta-actin level at 5 uM by Western blot analysis (reference value: 1); type: functional
BT-549 [19] = assay: Induction of apoptosis in human BT549 cells assessed as ratio of cleaved caspase-8 to beta-actin level at 5 uM by western blot analysis (reference value: 1); type: functional
BT-549 [20] = assay: Inhibition of mammosphere formation in human BT549 cells assessed as ratio of C-Myc to beta actin level at 5 uM by Western blot analysis (Rvb= 1); type: functional
MCF7 [21] = assay: Inhibition of colony formation in human MCF7 cells at 5 uM supplemented with fresh medium containing compound every 3 to 4 days for 7 days by crystal violet staining based adherent cell colony-forming assay; type: functional
Outline: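 MCF-7 cells were plated for adherent colony formation and treated for 7 days. Colonies were counted at the end of treatment and normalized to untreated samples.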

MCF7 [22] = assay: Inhibition of mammosphere formation in human MCF7 cells assessed as ratio of Nanog to beta actin level at 5 uM by Western blot analysis (Rvb= 1); type: functional; outline: as §2
MCF7 [23] = assay: Down regulation of KLF4 expression in human MCF7 cells at 5 uM by Western blot analysis; type: functional; outline: as §1
MCF-10A [24] = assay: Induction of apoptosis in human MCF10A cells assessed as ratio of cleaved caspase-8 to beta-actin level at 5 uM by western blot analysis (reference value: 1); type: cell-based
MCF7 [25] = assay: Inhibition of mammosphere formation in human MCF7 cells assessed as ratio of KLF4 to beta actin level at 5 uM by Western blot analysis (Rvb= 1); type: functional; outline: as §2
MDA-MB-231 [26] = assay: Effect on epithelial-mesenchymal transition in human MDA-MB-231 cells assessed as ratio of slug to beta-actin level at 5 uM by Western blot analysis (reference value: 1); type: functional
MDA-MB-231 [27] = assay: Effect on beta-catenin translocation in nuclear fraction of human MDA-MB-231 cells assessed as ratio of beta-catenin to beta-actin level at 5 uM by Western blot analysis (reference value: 1); type: functional
MCF7 [28] = assay: Down regulation of Sox-2 expression in human MCF7 cells at 5 uM by Western blot analysis; type: functional; outline: as §1
MDA-MB-231 [29] = assay: Anti-migratory activity against human MDA-MB-231 cells assessed as reduction in wound closure at 2 uM up to 24 hrs by wound-healing assay; type: functional, cell-based
Outline: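 MDA-MB-231 monolayer was scratched to make a wound gap. Cells were treated alongside a DMSO vehicle control, and migration into the gap was imaged at 24 h.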

MDA-MB-231 [30] = assay: Induction of apoptosis in human MDA-MB-231 cells assessed as ratio of cleaved caspase-3 to beta-actin level at 5 uM by western blot analysis (reference value: 1); type: functional
MCF7 [31] = assay: Induction of apoptosis in human MCF7 cells assessed as ratio of cleaved caspase-9 to beta-actin level at 5 uM by western blot analysis (reference value: 1); type: functional
MCF7 [32] = assay: Inhibition of mammosphere formation in human MCF7 cells assessed as ratio of Sox2 to beta actin level at 5 uM by Western blot analysis (Rvb= 1); type: functional; outline: as §2
MCF-10A [33] = assay: Induction of apoptosis in human MCF10A cells assessed as ratio of cleaved caspase-9 to beta-actin level at 5 uM by western blot analysis (reference value: 1); type: cell-based
BT-549 [34] = assay: Effect on beta-catenin translocation in nuclear fraction of human BT549 cells assessed as ratio of beta-catenin to beta-actin level at 5 uM by Western blot analysis (reference value: 1); type: functional
MCF7 [35] = assay: Down regulation of Nanog expression in human MCF7 cells at 5 uM by Western blot analysis; type: functional; outline: as §1
MDA-MB-231 [36] = assay: Effect on epithelial-mesenchymal transition in human MDA-MB-231 cells assessed as ratio of E-cadherin to beta-actin level at 5 uM by Western blot analysis (reference value: 1); type: functional

With `C=C(c1ccc(C(=O)NCCN2CCCC2)cc1)c1cc2c(cc1C)C(C)(C)CCC2(C)C` the Activity (MCF7 [1]) was 40%, the Ratio (BT-549 [2]) was 0.9 and the inhibition (MCF7 [3]) was “Active”. The Activity (MDA-MB-231 [4]) was 60%, the Ratio (BT-549 [5]) was 2.1 and the Ratio (MDA-MB-231 [6]) was 0.3. For the same compound, the Activity (BT-549 [7]) was 60%, the Ratio (BT-549 [8]) was 6.3 and the Ratio (BT-549 [9]) was 2.5. For the same compound, the Activity (MCF7 [10]) was 10 - 30%, the Ratio (MDA-MB-231 [11]) was 0.5 and the Ratio (BT-549 [12]) was 0.7. For the same compound, the Ratio (MDA-MB-231 [13]) was 1.1, the Ratio (MCF7 [14]) was 0.8 and the Ratio (MCF-10A [15]) was 1. The EC50 (MDA-MB-231 [16]) was < 10 µM, the Ratio (MDA-MB-231 [17]) was 1.5 and the Ratio (BT-549 [18]) was 2.4. For the same compound, the Ratio (BT-549 [19]) was 1, the Ratio (BT-549 [20]) was 0.8 and the “inhibition (INH)” value (MCF7 [21]) was 80%. For the same compound, the Ratio (MCF7 [22]) was 0.8, the Activity (MCF7 [23]) was 10 - 30% and the Ratio (MCF-10A [24]) was 1. It also gave a Ratio (MCF7 [25]) of 0.7, a Ratio (MDA-MB-231 [26]) of 1 and a Ratio (MDA-MB-231 [27]) of 0.4. For the same compound, the Activity (MCF7 [28]) was 60%, the Activity (MDA-MB-231 [29]) was “Active” and the Ratio (MDA-MB-231 [30]) was 3.4. It also gave a Ratio (MCF7 [31]) of 1.2, a Ratio (MCF7 [32]) of 0.4 and a Ratio (MCF-10A [33]) of 1. For the same compound, the Ratio (BT-549 [34]) was 0.5, the Activity (MCF7 [35]) was 20% and the Ratio (MDA-MB-231 [36]) was 6.2.
